The record followed here is ChEMBL document CHEMBL4346686, “Discovery and biological evaluation of novel androgen receptor antagonist for castration-resistant prostate cancer” (Eur J Med Chem, 2019).

The subject of assay [1] is PC-3. Nature of the assay: Antiproliferative activity against human PC3 cells assessed as reduction in cell viability incubated for 6 days by CCK8 assay. The class given is functional, cell-based. The conditions noted are these: PC-3, 144 h. Put shortly: (§1)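 Cells seeded (2×10^4 per well for VCaP, 1–3×10^3 for the others) and compound added after 24 h as a 9-point, 3-fold serial dilution. Exposure 6 days, then CCK-8 for 1–4 h and absorbance at 450 nm. IC50 from curve fit, mean of at least two independent experiments run in duplicate.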

For assay [2], the system named is VCaP. The experiment in a line: Antiproliferative activity against human VCaP cells assessed as reduction in cell viability incubated for 6 days by CCK8 assay. The class given is functional, cell-based. The following applies: 144 h. The essentials:
as §1
In general terms: Tetrazolium assays rely on reduction of a dye to a coloured formazan, in cell work by metabolically active cells.

Assay [3] in a line: Antiproliferative activity against human LNCaP-AR cells assessed as reduction in cell viability incubated for 6 days by CCK8 assay. The class given is functional, cell-based. The following applies: 144 h. Put shortly:
as §1

In assay [4] the test system is CWR22R. The experiment in a line: Antiproliferative activity against human 22Rv1 cells assessed as reduction in cell viability incubated for 6 days by CCK8 assay. The following applies: 22Rv1, 144 h. The class given is functional, cell-based. Put shortly:
as §1

Assay [5] concerns L02. The experiment in a line: Antiproliferative activity against human L02 cells assessed as reduction in cell viability incubated for 6 days by CCK8 assay. The class given is cell-based. The conditions noted are these: L02, 144 h. The essentials: as §1

With `CCN(c1ccc(C#N)c(Cl)c1)c1cc(-c2cnc3ccccc3c2)ccc1C`, the IC50 in assay [1] turned out to be 3.57 µM; in assay [2], 25.3 µM; in assay [3], 1980 nM.
Take `CCN(c1ccc(C#N)c(Cl)c1)c1cc(-c2cccs2)ccc1C`: the figures for the half-inhibitory concentration (IC50) in assay [1], in assay [4] and in assay [3] were greater than 30 µM, 22 µM and 380 nM, respectively.
In the case of `CCN(c1cccc(-n2ccnc2)c1)c1ccc(C#N)c(Cl)c1`, the IC50 was greater than 30 µM in assay [1]; greater than 30 µM in assay [2]; greater than 30 µM in assay [4]; 330 nM in assay [3]; 23.2 µM in assay [5].
Regarding `N#Cc1ccc(N2CCc3cc(-c4cnc5ccccc5c4)ccc32)cc1C(F)(F)F`, in assay [3], the IC50 was 11500 nM.
As to `CCN(c1ccc(C#N)c(Cl)c1)c1cc(C2=CCCCC2)ccc1C`, the IC50 in assay [2] turned out to be 20 µM; in assay [3], 2550 nM.
For `CCN(c1ccncc1)c1cc(-c2c(C)noc2C)ccc1C`, in that order: 2.01 µM and 2880 nM.
`CCN(c1ccccn1)c1cc(-c2c(C)noc2C)ccc1C`: the IC50 worked out at 4.8 µM in assay [1]; 0.87 µM in assay [2]; 5.43 µM in assay [4]; 630 nM in assay [3]; 4.42 µM in assay [5].
Turning to `N#Cc1ccc(N2CCc3cc(-c4cncnc4)ccc3C2)cc1C(F)(F)F`, in assay [3], the IC50 was 1670 nM.
Take `CCN(c1ccc(C#N)c(Cl)c1)c1cc(-c2c(C)noc2C)ccc1C`: the 50% inhibitory concentration (IC50) in assay [1] turned out to be 4.84 µM; in assay [2], 1.2 µM; in assay [4] it was 2.99 µM; in assay [3], 190 nM; in assay [5] it was 8.67 µM.
For `CCN(c1ccc(C#N)c(Cl)c1)c1cc(-c2ccncc2)ccc1C`, in that order: 3.58 µM, 2.9 µM, 1.03 µM, 480 nM and 1.73 µM.
For `CCN(c1ccc(C#N)c(Cl)c1)c1cc(-n2ccnc2)ccc1C`, in that order: greater than 30 µM, greater than 30 µM, greater than 30 µM, 320 nM and 15 µM.
For `Cc1noc(C)c1-c1cccc(Oc2ccc(C#N)c(C(F)(F)F)c2)c1`, the 50% inhibitory concentration (IC50) in assay [3] is 1670 nM.
Consider `CCN(c1ccc(C#N)c(C(F)(F)F)c1)c1cc(-n2ccnc2)ccc1C`, for which the half-maximal inhibitory concentration (IC50) in assay [1] was greater than 30 µM; in assay [2], 3.92 to 30 µM; in assay [4] it was 16.3 µM; in assay [3], 400 to 560 nM.
Take `CCN(c1ccc(C#N)c(Cl)c1)c1cc(-c2ccccc2)ccc1C`: the IC50 in assay [2] is greater than 30 µM; in assay [4], greater than 30 µM; in assay [3] it was 2780 nM; in assay [5], greater than 30 µM.
Take `CCN(c1ccc(C#N)c(Cl)c1)c1cc(-n2cccn2)ccc1C`: the IC50 is 15.7 µM in assay [1], 2.34 µM in assay [2], greater than 30 µM in assay [4] and 290 nM in assay [3].
Regarding `CCN(c1ccc(C#N)c(Cl)c1)c1cc(-c2c[nH]nc2C)ccc1C`, the half-maximal inhibitory concentration (IC50) in assay [1] was 9.03 µM; in assay [2], 3.19 µM; in assay [4] it was 5.38 µM; in assay [3], 320 nM; in assay [5], 5.78 µM.
With `Cn1nccc1-c1cccc2c1CCCN2c1ccc(C#N)c(C(F)(F)F)c1`, the IC50 in assay [1] was 9.8 µM; in assay [2] it was greater than 30 µM; in assay [4], 10.4 µM; in assay [3] it was 240 nM.
For `CCN(c1ccc(C#N)c(Cl)c1)c1cc(-c2ccco2)ccc1C`, in that order: greater than 30 µM, greater than 30 µM, greater than 30 µM and 490 nM.
In the case of `N#Cc1ccc(N2CCc3cc(-c4cncnc4)ccc32)cc1C(F)(F)F`, in assay [3], the IC50 was 21000 nM.
Turning to `Cc1noc(C)c1-c1cccc2c1CCCN2c1ccc(C#N)c(C(F)(F)F)c1`, the results for the IC50 in assay [2] and in assay [3] were greater than 30 µM and 1420 nM, respectively.
In the case of `N#Cc1ccc(N2CCc3cc(-c4cccnc4)ccc3C2)cc1C(F)(F)F`, the half-inhibitory concentration (IC50) in assay [2] stood at 2.53 µM; in assay [4] it was 4.79 µM; in assay [3], 760 nM.
As to `N#Cc1ccc(N2CCCc3c(-c4ccncc4)cccc32)cc1C(F)(F)F`, the IC50 in assay [1] was 28.7 µM; in assay [2], greater than 30 µM; in assay [4] it was 15 µM; in assay [3], 70 nM; in assay [5], 6.38 µM.
In the case of `N#Cc1ccc(N2CCc3cc(-c4ccncc4)ccc3C2)cc1C(F)(F)F`, the half-inhibitory concentration (IC50) came to 3.5 µM in assay [2], 6.94 µM in assay [4] and 980 nM in assay [3].
On to `CCN(c1cccc(-n2ccnc2)c1)c1ccc(C#N)c(C(F)(F)F)c1`, for which the half-inhibitory concentration (IC50) is greater than 30 µM in assay [1], greater than 30 µM in assay [2], 19 µM in assay [4] and 580 nM in assay [3].
As to `N#Cc1ccc(N2CCCc3c(-c4cccnc4)cccc32)cc1C(F)(F)F`, the IC50 in assay [1] amounted to 7.97 µM; in assay [2] it was 13.5 µM; in assay [4], 12.3 µM; in assay [3], 120 nM; in assay [5] it was 10.5 µM.
On to `CCN(c1cccc(-c2ccccc2)c1)c1ccc(C#N)c(Cl)c1`, for which the half-maximal inhibitory concentration (IC50) in assay [3] was found to be 1290 nM.
Take `CCN(c1ccc(C#N)c(Cl)c1)c1cc(-c2ccoc2)ccc1C`: the IC50 in assay [1] is greater than 30 µM; in assay [2], 4.01 µM; in assay [4], greater than 30 µM; in assay [3], 480 nM.
`CCN(c1ccc(C#N)c(Cl)c1)c1cc(-c2ccc(F)nc2)ccc1C`: the 50% inhibitory concentration (IC50) in assay [1] was greater than 30 µM; in assay [2] it was greater than 30 µM; in assay [4] it was 16.5 µM; in assay [3], 410 nM.
`CCN(c1cccc(-c2cncnc2)c1)c1ccc(C#N)c(Cl)c1`: the IC50 in assay [1] is greater than 30 µM; in assay [2] it was greater than 30 µM; in assay [4], greater than 30 µM; in assay [3], 360 nM.
For the compound `CCN(c1ccc(C#N)c(Cl)c1)c1cc(-c2cn[nH]c2)ccc1C`, the IC50 is 15.3 µM in assay [1], greater than 30 µM in assay [4] and 700 nM in assay [3].
As to `N#Cc1ccc(N2CCc3cc(-c4cccnc4)ccc32)cc1C(F)(F)F`, the IC50 in assay [3] was found to be 1240 nM.
Regarding `CCN(c1ccc(C#N)c(Cl)c1)c1cc(-n2cnc3ccccc32)ccc1C`, the concentration for half-maximal inhibition (IC50) was determined as 8.16 µM in assay [1], 8.56 µM in assay [2], 3.04 µM in assay [4] and 390 nM in assay [3].
For `N#Cc1ccc(N2CCc3cc(-c4cnc5ccccc5c4)ccc3C2)cc1C(F)(F)F`, in that order: 25.1 µM, greater than 30 µM, 25.9 µM and 980 nM.

One may read the IC50 as the concentration needed to halve the response being measured.
